As usually defined, the inhibition is the share of the control response that was lost under treatment. Usually IC50 stands for the midpoint of a concentration-inhibition curve.

Experiment [1] relates to Plasmodium falciparum. Description: Inhibition of Plasmodium falciparum DHFR assessed as oxidation of NADPH to NADP+ at 10 uM after 15 mins spectrophotometric assay.
The subject of experiment [2] is Plasmodium falciparum. Description: Inhibition of Plasmodium falciparum falcipain-2 using Z-Leu-Arg-AMC as substrate at 10 uM after 30 mins by spectrophotometric assay.
The nature of experiment [3]: Inhibition of Plasmodium falciparum DHFR assessed as oxidation of NADPH to NADP+ after 15 mins spectrophotometric assay. The method, boiled down: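 Purified P. falciparum DHFR was preincubated 15 min on ice with graded compound concentrations in buffer containing NADPH, 50 mM TES pH 7.0, 1 mM EDTA, 75 mM 2-mercaptoethanol and 1 mg/mL BSA. DHF was then added to start the reaction, and NADPH oxidation was followed by absorbance at 340 nm. IC50 came from percent inhibition versus concentration plots, three independent experiments.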

Experiment [4] can be described thus: Inhibition of Plasmodium falciparum falcipain-2 using Z-Leu-Arg-AMC as substrate after 30 mins by spectrophotometric assay. In short, it runs like this: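 FP-2 (30 nM) was preincubated 30 min at room temperature with graded compound concentrations in 100 mM sodium acetate pH 5.5 with 10 mM DTT, DMSO ≤1%. Z-Leu-Arg-AMC in the same buffer was then added, and fluorescence (ex 355/em 460) was monitored for 30 min at room temperature. IC50 came from percent inhibition versus concentration plots, three independent experiments.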

In experiment [5] the test system is Plasmodium berghei. Description: Antimalarial activity against Plasmodium berghei ANKA infected in Kunming mouse assessed as mouse survival at 10 mg/kg, ig for 4 days measured on day 10.
The test system of experiment [6] is Plasmodium berghei. Description: Antimalarial activity against Plasmodium berghei ANKA infected in Kunming mouse assessed as reduction of parasitemia at 10 mg/kg, ip for 4 days measured on day 5. In kind it is functional. On the set-up: scale not given: the % may be the effect or the level left. Conditions: route intraperitoneal.
In experiment [7] the test system is Plasmodium falciparum. The experiment can be described thus: Ratio of N-(2,3-dihydrobenzo[b][1,4]dioxin-6-yl)-3-(4-(N-phenethylsulfamoyl)phenyl)propanamide IC50 to compound IC50 for Plasmodium falciparum falcipain-2.
The test system of experiment [8] is Plasmodium berghei. Description: Antimalarial activity against Plasmodium berghei ANKA infected in Kunming mouse assessed as mouse survival at 9 mg/kg, ip for 4 days measured on day 10. Conditions: in the assay text read “ig for 4 days” for “ip for 4 days”. The experiment is classed as functional, organism-based. More on the design: dose 9 mg/kg. The method, boiled down:
(§1)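 Kunming mice (groups of 10, 20 2 g) infected ip with 0.2 mL of RBC (5 × 10⁶) from P. berghei ANKA-infected mice. The compound was given intragastrically starting 5 h post-infection, for 4 consecutive days, at 3, 9 or 18 mg kg⁻¹ d⁻¹ (4-day suppressive test). Parasitemia was counted as infected RBC per 1000 RBC on day 5, and reduction was calculated as 100 − 100 × (treated/control mean % parasitemia). Survivors were counted on day 10.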

Experiment [9] concerns Plasmodium berghei. The experiment can be described thus: Antimalarial activity against Plasmodium berghei ANKA infected in ig dosed Kunming mouse assessed as reduction of parasitemia administered for 4 days measured on day 5.
Experiment [10] deals with Plasmodium berghei. The experiment can be described thus: Antimalarial activity against Plasmodium berghei ANKA infected in Kunming mouse assessed as mouse survival at 18 mg/kg, ip for 4 days measured on day 10. In kind it is functional, organism-based. On the set-up: dose 18 mg/kg. The note with it: in the assay text read “ig for 4 days” for “ip for 4 days”. The method, boiled down:
as §1

Experiment [11] relates to Plasmodium berghei. Description: Antimalarial activity against Plasmodium berghei ANKA infected in Kunming mouse assessed as reduction of parasitemia at 18 mg/kg, ip for 4 days measured on day 5. The experiment is classed as functional. More on the design: scale not given: the % may be the effect or the level left. The note with it: route intragastric, in the assay text read “ig for 4 days” for “ip for 4 days”. In short, it runs like this:
as §1

Experiment [12] concerns Plasmodium berghei. The experiment can be described thus: Antimalarial activity against Plasmodium berghei ANKA infected in Kunming mouse assessed as reduction of parasitemia at 9 mg/kg, ip for 4 days measured on day 5. Conditions: route intragastric, in the assay text read “ig for 4 days” for “ip for 4 days”. On the set-up: scale not given: the % may be the effect or the level left. In kind it is functional. The method, boiled down:
as §1

For experiment [13], the system named is Plasmodium berghei. The experiment can be described thus: Antimalarial activity against Plasmodium berghei ANKA infected in Kunming mouse assessed as reduction of parasitemia at 3 mg/kg, ig for 4 days measured on day 5. On the set-up: scale not given: the % may be the effect or the level left. Conditions: route intragastric.
Experiment [14] deals with Plasmodium berghei. Description: Antimalarial activity against Plasmodium berghei ANKA infected in Kunming mouse assessed as mouse survival at 3 mg/kg, ip for 4 days measured on day 10. In kind it is functional, organism-based. More on the design: dose 3 mg/kg. The note with it: in the assay text read “ig for 4 days” for “ip for 4 days”. The method, boiled down:
as §1

Experiment [15] relates to Plasmodium falciparum. The experiment can be described thus: Ratio of N-(2,3-dihydrobenzo[b][1,4]dioxin-6-yl)-3-(4-(N-phenethylsulfamoyl)phenyl)propanamide IC50 to compound IC50 for Plasmodium falciparum DHFR.

Activity calls are given as the source filed them. The calls are words filed in the database; no cut-off is given here.

As to `O=C(CCc1ccc(S(=O)(=O)NCc2ccccc2)cc1)Nc1ccc2c(c1)OCCO2`, the figures for the inhibition in experiment [1] and in [2] were 15.6% and under 5%, respectively.

On to `O=C(Cc1ccc(S(=O)(=O)NCCc2ccccc2)cc1)Nc1ccc2c(c1)OCCO2`, for which the IC50 in experiment [3] worked out at 5 µM. For the same molecule, the inhibition was 68% in experiment [1] and under 5% in experiment [2].

`O=C(CCc1ccc(S(=O)(=O)NCCc2ccccc2)cc1)Nc1nc2ccccc2s1`: the IC50 was 8.9 µM in experiment [4] and 15.1 µM in [3]. Further, the values for the inhibition in experiment [1] and in experiment [2] were 37.9% and 41.5%, respectively.

As for `O=C(CCc1ccc(S(=O)(=O)NCCc2ccccc2)cc1)Nc1ccc2c(c1)OCCO2`, the IC50 came to 54.2 µM in experiment [4] and 35.5 µM in [3]. In addition, the inhibition in [1] came to 26.5%; in experiment [2], 23%.

Regarding `CCc1nnc(NC(=O)CCc2ccc(S(=O)(=O)NCCc3ccccc3)cc2)s1`, the results for the IC50 in experiment [4] and in experiment [3] were 8.1 µM and 19.8 µM, respectively. Besides, the inhibition in [1] is 31.6%; in [2], 46.5%.

With `CCc1nnc(NC(=O)CCc2ccc(S(=O)(=O)Nc3ccc(F)c(Cl)c3)cc2)s1`, the IC50 was determined as 9.8 µM in experiment [4] and 1.8 µM in [3]. The inhibition in experiment [1] came to 70.6%; in experiment [2] it was 45.1%.

In the case of `O=C(CCc1ccc(S(=O)(=O)NCCc2ccccc2)cc1)NCc1ccccn1`, the inhibition in [1] is 17.9%; in experiment [2], 10.7%.

Regarding `COc1ccc(NS(=O)(=O)c2ccc(CCC(=O)Nc3ccc4c(c3)OCCO4)cc2)cc1OC`, the inhibition in [1] was determined as 23.2%; in [2] it was 6.3%.

For the molecule `CCN(CC)CCCC(C)Nc1ccnc2cc(Cl)ccc12.O=P(O)(O)O.O=P(O)(O)O` (centres undefined) [CHLOROQUINE PHOSPHATE], the outcome in [5] was Active. Besides, the Activity in [6] was 100%.

For the molecule `O=C(CCc1ccc(S(=O)(=O)NCCc2ccccc2)cc1)Nc1nc(-c2ccccc2)cs1`, the results for the IC50 in experiment [4] and in [3] were 2.7 µM and 14.6 µM, respectively. Moreover, the inhibition stood at 34.8% in experiment [1] and 94.5% in experiment [2].

On to `CCc1nnc(NC(=O)CCc2ccc(S(=O)(=O)Nc3ccc(F)cc3)cc2)s1`, for which the Ratio IC50 in experiment [7] came to 8; in experiment [15] it was 6. In addition, the IC50 in experiment [4] was found to be 7 µM; in experiment [3], 6.3 µM. The result in experiment [8], in experiment [10] and in experiment [14] was Active. The inhibition in experiment [1] was 67.5%; in experiment [2], 72.9%. Further, the Activity result was “Dose dependent effect” in experiment [9], 75.6% in [11], 53.6% in experiment [12] and 44.6% in experiment [13].

As for `CC(C)C[C@H](NC(=O)[C@H]1O[C@@H]1C(=O)O)C(=O)NCCCCN=C(N)N` [E-64], in experiment [4], half-maximal inhibition (IC50) was put at 0.017 µM. The inhibition in [2] was found to be 97.4%.

As to `O=C(CCc1ccc(S(=O)(=O)Nc2ccc(F)c(Cl)c2)cc1)Nc1ccc2c(c1)OCCO2`, the values for the IC50 in [4] and in experiment [3] were 13.2 µM and 16.8 µM, respectively. Besides, the inhibition in experiment [1] stood at 46.5%; in experiment [2] it was 32.7%.

As for `COc1ccc(NC(=O)CCc2ccc(S(=O)(=O)NCCc3ccccc3)cc2)cc1O`, in [3], the IC50 turned out to be 12.6 µM. The inhibition in experiment [1] was found to be 46.1%; in [2], 13.6%.

Take `COc1ccc(NC(=O)CCc2ccc(S(=O)(=O)NCCc3ccccc3)cc2)cc1OC`: in [3], the IC50 was 9.4 µM. Also, the inhibition in experiment [1] turned out to be 51.2%; in experiment [2] it was 15%.

For `O=C(CCc1ccc(S(=O)(=O)NCCc2ccccc2)cc1)NCc1cccs1`, the results for the inhibition in experiment [1] and in experiment [2] were 10.8% and 15.2%, respectively.

On to `CCc1nc(N)nc(N)c1-c1ccc(Cl)cc1` [PYRIMETHAMINE], for which, in experiment [3], the IC50 came to 0.02 µM. Further, the inhibition in [1] was 98.9%.

`COc1cccc(NS(=O)(=O)c2ccc(CCC(=O)Nc3ccc4c(c3)OCCO4)cc2)c1`: the inhibition came to 9.3% in experiment [1] and 17.9% in [2].

As to `O=C(Nc1ccc2c(c1)OCCO2)c1ccc(S(=O)(=O)NCCc2ccccc2)cc1`, the figures for the inhibition in [1] and in experiment [2] were 11.8% and under 5%, respectively.

These data come from ChEMBL document CHEMBL1938236, “Design and synthesis of small molecular dual inhibitor of falcipain-2 and dihydrofolate reductase as antimalarial agent” (Bioorg Med Chem Lett, 2012).
